Source: PubChem
HIV Env fusion – inhibitors of HIV Env-mediated cell fusion; inhibition, % at 12.3 µM; AID 651610; 360,000 tested, 1.1% active; HeLa-JRFL Env/CEM21 cell fusion, luciferase;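 active means mean replicate inhibition score of at least 50 and every replicate individually at or above 50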
dFosB act-1 – enhances mouse delta FosB homodimer DNA binding; purified delta FosB, TAMRA-CDK5 oligo fluorescence polarization; percent of positive-control signal above neutral wells; P13346; activation, % at 25 µM; 340,000 tested, 0.99% active; AID 493131;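 active means mean activation above about 17%, with every replicate also reaching it, limit read from the data, passing the limit was not always enough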
Target sequence (P13346 whole entry, looked up): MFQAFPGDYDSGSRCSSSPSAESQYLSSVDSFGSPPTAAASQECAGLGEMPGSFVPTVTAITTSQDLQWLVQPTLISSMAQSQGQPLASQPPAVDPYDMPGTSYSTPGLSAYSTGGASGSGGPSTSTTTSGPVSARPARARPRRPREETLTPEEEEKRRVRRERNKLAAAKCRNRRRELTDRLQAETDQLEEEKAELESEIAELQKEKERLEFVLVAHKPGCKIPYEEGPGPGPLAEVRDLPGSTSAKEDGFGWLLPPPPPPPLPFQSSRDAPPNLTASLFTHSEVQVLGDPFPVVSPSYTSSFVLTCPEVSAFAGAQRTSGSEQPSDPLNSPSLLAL
PAX8 reporter – PAX8 transcriptional activity inhibition | 360,000 tested, 1.2% active | inhibition, % at 12.6 µM | RMG-I TPO-luciferase reporter, SteadyGlo, 24 h;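 active means mean replicate inhibition at least 60% with every replicate also reaching 60%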;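 further: luciferase light reporting Pax8 driven TPO promoter activity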
INS-1E GSIS act – primary screen for activators of insulin secretion dependent on glucose, INS-1E cells, GLuc reporter luminescence | activation, % at 16.6 µM | INS-1E GLuc reporter insulin secretion, 2-3 h | 370,000 tested, 0.61% active;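 active means lowest replicate activation of at least 40%, so every replicate reaches that level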
Cneo AK release – causes C. neoformans cell lysis; adenylate kinase release luminescence, 4 h; normalised: neutral wells 0, clomiphene wells 100; lysis activity, % at 15 µM; 360,000 tested, 0.2% active; AID 651654;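 active means mean lysis activity across replicates of at least 80%, whatever share of replicates individually reach that level; inactive means mean lysis activity below 80%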
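Material – Cryptococcus neoformans yeast cells · Quantity – 5 × 10^6 yeast cells/mL · Buffer or medium – YPD medium · Compound – single dose · Timing – 4 h static compound exposure, 37 °C, read 1 h post-reagent · Signal – adenylate kinase release luminescence · Read-out basis – lysis from increased AK signal · Benchmarks – Clomiphene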
CDK5 inh – CDK5/p35 (human) kinase inhibition; inhibition, % at 10 µM; 330,000 tested, 0.01% active; Q00535+Q15078; Recombinant CDK5/p35, ADP-Glo luminescence, 60 min;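 active means highest replicate inhibition of at least 50% and at least 75% of replicates reaching 50%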
dFosB act-2 – delta FosB (mouse) homodimer activation. AID 588690. 2,400 tested, under 10 active. activation, % at 24.9 µM. purified delta FosB, TAMRA-CDK5 oligo fluorescence polarization; normalised: neutral wells 0, positive control 100. shares compounds with dFosB act-1;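 active means highest replicate activation at or above 34% and every replicate reaching that threshold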;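 further: higher polarization means more probe DNA bound by delta FosB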
Of the large screens only hits and unclear results are named; the others gave an inactive call (follow-up assays come after a bar, where shown). In the library only some 2.9% were active in any assay of this set; here they are far more common.

Cc1cccn2c(=O)c3cc(C(=O)NCCc4ccccc4)c(=N)n(CCCn4ccnc4)c3nc12	dFosB act-1 21.8 (no result: HIV Env fusion, PAX8 reporter, INS-1E GSIS act) | dFosB act-2 inactive
CCCc1ccc(-c2cc(NC(=O)Cc3c(C)[nH]c4ccccc34)ccc2N(C)c2cccnc2)cc1	none (no result: dFosB act-1, INS-1E GSIS act, Cneo AK release, CDK5 inh)
COc1ccc(S(=O)(=O)N(C)C[C@H]2Oc3ccc(NC(=O)CCCCCC(=O)Nc4ccccc4N)cc3CC(=O)N([C@H](C)CO)C[C@H]2C)cc1	none (no result: dFosB act-1, CDK5 inh)
CCc1cccc(OCCOC(=O)CNS(=O)(=O)c2ccc(NC(C)=O)cc2)c1	dFosB act-1 56 | dFosB act-2 inactive
Cc1ccc(CCNC(=O)C2CCN(S(=O)(=O)c3cccc4nsnc34)CC2)cc1	dFosB act-1 33 (no result: PAX8 reporter, INS-1E GSIS act) | dFosB act-2 inactive
CN(C)CC(=O)N1C[C@H]2[C@@H](c3ccccc31)[C@@H](CO)N2C(=O)c1ccccn1	none (no result: HIV Env fusion, dFosB act-1, CDK5 inh)
CNC[C@H]1OCCCC[C@H](C)Oc2ccc(NC(=O)Nc3ccc4c(c3)OCO4)cc2C(=O)N([C@H](C)CO)C[C@H]1C	none (no result: dFosB act-1, CDK5 inh)
CCOc1ccc(-n2cc(C(=O)Nc3cccc(OC)c3)c3cc(OC)c(OC)cc3c2=O)cc1	dFosB act-1 40.0 (no result: PAX8 reporter, INS-1E GSIS act) | dFosB act-2 inactive
C=CCn1c(SCc2c(C)noc2C)nc2cc(C(=O)O)ccc2c1=O	none (no result: INS-1E GSIS act)
O=C1N/C(=N/N=C/c2ccco2)SC1Cc1ccccc1 (stereo not given)	dFosB act-1 21 | dFosB act-2 inactive
COc1ccc(NC(=O)Cn2nnc(C(=O)NCc3ccc(C)cc3)c2N)cc1OC	none
COc1ccc(S(=O)(=O)Nc2cccc(S(=O)(=O)N3CCCCCC3)c2)cc1	none (no result: HIV Env fusion)
COc1ccc(CN2CN(S(=O)(=O)c3cccs3)c3nc4ccccc4nc32)cc1	dFosB act-1 58 (no result: Cneo AK release) | dFosB act-2 inactive
Cc1cccc(NC(=O)CSc2nc3ccccc3c3nc(CCc4c(C)n[nH]c4C)nn23)c1	dFosB act-1 44 (no result: PAX8 reporter, INS-1E GSIS act) | dFosB act-2 inactive
CN1/C(=C/c2cccc[n+]2CCO)Sc2ccccc21	none
C[C@@H]1CN([C@@H](C)CO)S(=O)(=O)c2ccc(-c3ccncc3)cc2O[C@@H]1CN(C)C(=O)C1CC1	none (no result: dFosB act-1, PAX8 reporter, CDK5 inh)
COc1ccc(-c2nnc(SCc3nc4ccccc4c(=O)[nH]3)o2)cc1	dFosB act-1 19 | dFosB act-2 inactive
O=C(CCN1CCCCC1)NCC[C@@H]1CC[C@@H](NC(=O)C2CC2)[C@H](CO)O1	none (no result: dFosB act-1, CDK5 inh)
COc1ccc(Cn2c(C)c(C)c(C#N)c2NC(=O)Nc2cccc(C)c2)cc1	dFosB act-1 62.8 (no result: HIV Env fusion, PAX8 reporter, INS-1E GSIS act) | dFosB act-2 inactive
C[C@H](CO)N1C[C@H](C)[C@H](CN(C)Cc2ccc(C(=O)O)cc2)Oc2c(NS(C)(=O)=O)cccc2C1=O	none (no result: HIV Env fusion, dFosB act-1, PAX8 reporter, CDK5 inh)
COc1ccc(C(=O)Nc2ccccc2C(=O)NC(Cc2ccc(O)cc2)C(=O)NNC(=O)c2ccccc2Cl)cc1 (stereo not given)	dFosB act-1 42 (no result: HIV Env fusion, PAX8 reporter) | dFosB act-2 inactive
O=C(Cn1nnc(-c2ccccc2Cl)n1)N/N=C/c1ccc2c(c1)OCO2	dFosB act-1 23.6 | dFosB act-2 inactive
CC(C)COc1ccc(-c2nn(-c3ccccc3)cc2C(=O)Nc2nccs2)cc1	HIV Env fusion 72, dFosB act-1 39 (no result: INS-1E GSIS act) | dFosB act-2 inactive
COCC#Cc1ccc2c(c1)O[C@H](CN(C)C(=O)c1ccccc1)[C@H](C)CN([C@H](C)CO)S2(=O)=O	none (no result: dFosB act-1, PAX8 reporter, CDK5 inh)
